Laboratory results: ChEMBL document CHEMBL1124104, “(Acyloxy)benzophenones and (acyloxy)-4-pyrones. A new class of inhibitors of human neutrophil elastase” (J Med Chem, 1988)

What was measured:
Neutrophil elastase [1] = target: T1, Neutrophil elastase (Homo sapiens, UniProt P08246); experiment: Inhibitory activity against human leukocyte elastase at 10e-7 M
T1 sequence (P08246 whole entry): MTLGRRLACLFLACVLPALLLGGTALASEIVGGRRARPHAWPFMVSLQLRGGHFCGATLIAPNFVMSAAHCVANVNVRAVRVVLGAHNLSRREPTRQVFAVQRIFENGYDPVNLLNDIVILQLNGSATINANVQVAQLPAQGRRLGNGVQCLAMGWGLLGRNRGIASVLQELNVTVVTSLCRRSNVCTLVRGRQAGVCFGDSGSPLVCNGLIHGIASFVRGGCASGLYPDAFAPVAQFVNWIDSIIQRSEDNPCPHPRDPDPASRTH

[2] = Inhibitory activity against Hog pancreatic elastase;IA = Inactive at 10e-5 M; set-up: species or system Sus scrofa
[3] = target: T2, Neutrophil elastase (Homo sapiens) (UniProt P08246); experiment: Inhibitory activity against [14C]elastin hydrolysis at 4 uM concentration and 1h.
T2 sequence (whole entry): T1 sequence (P08246 whole entry)
In short: (§1)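 Elastase digestion of [¹⁴C]elastin, quantitated by radiolabel release (method of Bielefeld et al.). Substrate, inhibitor and elastase were all present for the whole run, and % inhibition was read at 1, 2 and 3 h.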

[4] = target: T2, Neutrophil elastase (Homo sapiens); experiment: Inhibitory activity against [14C]elastin hydrolysis at 3 uM concentration and 1h.; in short: as §1
[5] = Inhibitory activity against pancreatic elastase; IA = Inactive at 10e-5 M
[6] = target: T2, Neutrophil elastase (Homo sapiens); experiment: Inhibitory activity against [14C]-Elastin hydrolysis at 2 uM concentration and 2 hr.; in short: as §1
[7] = target: T2, Neutrophil elastase (Homo sapiens); experiment: Inhibitory activity against [14C]elastin hydrolysis at 2 uM concentration and 1h.; in short: as §1
[8] = target: T2, Neutrophil elastase (Homo sapiens); experiment: Inhibitory activity against [14C]-Elastin hydrolysis at 3 uM concentration and 3h.; in short: as §1
[9] = target: T2, Neutrophil elastase (Homo sapiens); experiment: Inhibitory activity against [14C]elastin hydrolysis at 4 uM concentration and 2 hr.; in short: as §1
[10] = target: T2, Neutrophil elastase (Homo sapiens); experiment: Inhibitory activity against [14C]elastin hydrolysis at 3 uM concentration and 2 hr.; in short: as §1
[11] = target: T2, Neutrophil elastase (Homo sapiens); experiment: Inhibitory activity against [14C]-Elastin hydrolysis at 2 uM concentration and 3h.; in short: as §1
[12] = target: T2, Neutrophil elastase (Homo sapiens); experiment: Inhibitory activity against [14C]elastin hydrolysis at 4 uM concentration and 3h.; in short: as §1
Neutrophil elastase [13] = target: T1, Neutrophil elastase; experiment: Inhibitory activity against human leukocyte elastase at 10e-5 M
In short: (§2)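 HLE activity followed as rise in absorbance at 410 nm from nitroanilide release; substrate (methoxysuccinyl)Ala-Ala-Pro-Val nitroanilide at 10⁻⁴ M. Run in 0.2 M Tris, pH 8.0, 30 °C. Inhibitors and substrate dissolved in DMSO, which made up 10% of the final medium. Enzyme titrated to give 0.12 OD unit/min per 10 mm path.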

[14] = Inhibitory activity against pancreatic elastase; A = Inactive at 10e-5 M
Neutrophil elastase [15] = target: T1, Neutrophil elastase; experiment: Inhibitory activity against human leukocyte elastase at 10e-8 M
Neutrophil elastase [16] = target: T1, Neutrophil elastase; experiment: Binding affinity towards human leukocyte elastase at 10e-7 M
[17] = target: T2, Neutrophil elastase (Homo sapiens); experiment: Inhibitory activity against [14C]elastin hydrolysis at 1 uM concentration and 2 hr.; in short: as §1
[18] = target: T2, Neutrophil elastase (Homo sapiens); experiment: Inhibitory activity against [14C]elastin hydrolysis at 1 uM concentration and 3h.; in short: as §1
[19] = target: T2, Neutrophil elastase (Homo sapiens); experiment: Inhibitory activity against [14C]elastin hydrolysis at 1 uM concentration and 1h.; in short: as §1
[20] = Inhibitory activity against Hog pancreatic elastase; A = Inactive at 10e-5 M; set-up: species or system Sus scrofa
Neutrophil elastase [21] = target: T1, Neutrophil elastase; experiment: Inhibitory activity against human leukocyte elastase at 10e-6 M
Neutrophil elastase [22] = target: T1, Neutrophil elastase; experiment: Inhibitory activity against human leukocyte elastase at 10e-9 M; in short: as §2
[23] = target: T2, Neutrophil elastase (Homo sapiens); experiment: Inhibitory activity against [14C]elastin hydrolysis at 0.5 uM concentration and 1h.; in short: as §1
[24] = target: T2, Neutrophil elastase (Homo sapiens); experiment: Inhibitory activity against [14C]-Elastin hydrolysis at 0.5 uM concentration and 2 hr.; in short: as §1
[25] = target: T2, Neutrophil elastase (Homo sapiens); experiment: Inhibitory activity against [14C]elastin hydrolysis at 0.5 uM concentration and 3h.; in short: as §1
Neutrophil elastase [26] = target: T1, Neutrophil elastase; experiment: Inhibitory activity against human leukocyte elastase; No inhibition at 1x10E-2 M; in short: as §2
Neutrophil elastase [27] = target: T1, Neutrophil elastase; experiment: Inhibitory activity against human leukocyte elastase at 10e-4 M; in short: as §2
Neutrophil elastase [28] = target: T1, Neutrophil elastase; experiment: Inhibitory activity against human leukocyte elastase;IA = Inactive at 10e-4 M; in short: as §2

## CCCCCCCCCCCCCCCCCC(=O)OCc1cc(=O)c(OC(=O)C(C)(C)C)co1
Neutrophil elastase [1]
  IC50: 100 nM
[2]
  IC50: Not Active
[3]
  inhibition: 79%
[4]
  inhibition: 67%
[5]
  IC50: Not Active
[6]
  inhibition: 21%
[7]
  inhibition: 57%
[8]
  inhibition: 13%
[9]
  inhibition: 53%
[10]
  inhibition: 39%
[11]
  inhibition: 9%
[12]
  inhibition: 21%

## CC(C)(C)C(=O)OCc1cc(=O)c(OC(=O)C(C)(C)C)co1
Neutrophil elastase [13]
  IC50: 36000 nM

## CCCCCCCCCCCCCCCC(=O)OCc1cc(=O)c(OC(=O)C(C)(C)C)co1
Neutrophil elastase [1]
  IC50: 110 nM

## CC(C)(C)C(=O)Oc1ccc(C(=O)OCc2cc(=O)c(OC(=O)C(C)(C)C)co2)c(OC(=O)C(C)(C)C)c1
[14]
  IC50: Not Active
[3]
  inhibition: 93%
[6]
  inhibition: 16%
Neutrophil elastase [15]
  IC50: 27 nM
Neutrophil elastase [16]
  Ki: 70 nM
[7]
  inhibition: 36%
[17]
  inhibition: 5%
[9]
  inhibition: 80%
[18]
  inhibition: -1%
[19]
  inhibition: 25%
[11]
  inhibition: 1%
[20]
  IC50: Not Active
[12]
  inhibition: 54%

## CCCCCCC/C=C/CCCCCCCCC(=O)Oc1coc(COC(=O)CCCCCCC/C=C/CCCCCCCC)cc1=O
Neutrophil elastase [21]
  IC50: 6100 nM

## CC(C)(C)C(=O)Oc1cc(C(=O)OCc2cc(=O)c(OC(=O)C(C)(C)C)co2)cc(OC(=O)C(C)(C)C)c1OC(=O)C(C)(C)C
Neutrophil elastase [1]
  IC50: 100 nM
[4]
  inhibition: 71%
[6]
  inhibition: 44%
[7]
  inhibition: 58%
[8]
  inhibition: 31%
[17]
  inhibition: 15%
[10]
  inhibition: 67%
[18]
  inhibition: 3%
[19]
  inhibition: 39%
[11]
  inhibition: 5%

## O=C(c1ccccc1)c1ccc(OC(=O)C2CCCCC2)cc1
Neutrophil elastase [13]
  IC50: 20000 nM

## CC(C)(C)C(=O)Oc1ccc(Oc2ccc(OC(=O)C(C)(C)C)cc2)cc1
Neutrophil elastase [1]
  IC50: 450 nM

## C=C(C)C(=O)Oc1ccc(C(=O)c2ccccc2)cc1
Neutrophil elastase [22]
  IC50: 1900 nM

## O=C(c1ccccc1)c1ccc(OC(=O)C2CC2)cc1
Neutrophil elastase [21]
  IC50: 1400 nM

## CC(C)(C)C(=O)Oc1ccc(S(=O)(=O)c2ccc(OC(=O)C(C)(C)C)cc2)cc1
[4]
  inhibition: 56%
[6]
  inhibition: 29%
[7]
  inhibition: 39%
[8]
  inhibition: 29%
[17]
  inhibition: 14%
[10]
  inhibition: 40%
[19]
  inhibition: 29%
[11]
  inhibition: 8%

## CCC(=O)Oc1ccc(C(=O)c2ccccc2)cc1
Neutrophil elastase [21]
  IC50: 6200 nM

## CC(C)(C)C(=O)Oc1ccc(C(=O)c2ccc(OC(=O)C(C)(C)C)cc2OC(=O)C(C)(C)C)cc1
[6]
  inhibition: 81%
[7]
  inhibition: 81%
[17]
  inhibition: 63%
[23]
  inhibition: 20%
[24]
  inhibition: 19%
[25]
  inhibition: 6%
[18]
  inhibition: 47%
[19]
  inhibition: 45%
[11]
  inhibition: 76%

## O=C1CCc2cc(C(=O)c3ccccc3)ccc2O1
Neutrophil elastase [26]
  IC50: No inhibition

## CC(C=O)Cc1cc(C(=O)c2ccccc2)ccc1OC(=O)C(C)(C)C (stereo not drawn)
Neutrophil elastase [1]
  IC50: 800 nM

## CC(C)(C)C(=O)Oc1coc(COC(=O)c2ccc(-c3ccccc3)cc2)cc1=O
Neutrophil elastase [21]
  IC50: 1900 nM

## CC(C)(C)C(=O)Oc1coc(COC2CCOCC2)cc1=O
Neutrophil elastase [13]
  IC50: 43000 nM

## CC(C)(C)C(=O)Oc1ccc(C(O)c2ccc(OC(=O)C(C)(C)C)cc2)cc1
Neutrophil elastase [21]
  IC50: 1500 nM

## C=C(C)Cc1cc(C(=O)c2ccccc2)ccc1OC(=O)C(C)(C)C
Neutrophil elastase [1]
  IC50: 850 nM

## CCCCCCCC/C=C/CCCCCCCCCC(=O)OCc1cc(=O)c(OC(=O)C(C)(C)C)co1
Neutrophil elastase [1]
  IC50: 210 nM

## CCCCCCCC/C=C/CCCCCCCC(=O)OCc1cc(=O)c(OC(=O)C(C)(C)C)co1
Neutrophil elastase [1]
  IC50: 300 nM

## CC(C)(C)C(=O)Oc1ccc(Cc2ccc(OC(=O)C(C)(C)C)cc2)cc1
Neutrophil elastase [1]
  IC50: 460 nM

## CC(C)(C)C(=O)Oc1ccc(S(=O)(=O)c2ccc(O)cc2)cc1
Neutrophil elastase [1]
  IC50: 1800 nM

## CCCCCCCCCCCCCCCC(=O)OCc1cc(=O)c(O)co1
Neutrophil elastase [27]
  IC50: 100000 nM

## CC(C)(C)C(=O)Oc1coc(CO)cc1=O
Neutrophil elastase [28]
  IC50: Not Active

## CC1(C)Cc2cc(C(=O)c3ccccc3)ccc2OC1=O
Neutrophil elastase [26]
  IC50: No inhibition
